Results on five molecules are retold here after ChEMBL document CHEMBL4354819, “Discovery of Novel Small Molecule Dual Inhibitors Targeting Toll-Like Receptors 7 and 8” (J Med Chem, 2019).

In data set [1] the target is Toll-like receptor 8 (Homo sapiens) (UniProt Q9NR97). Nature of the data set: Inhibition of human TLR8 expressed in HEK293 cells assessed as reduction in resiquimod-induced NFkappaB production at 1.5 to 5 uM incubated for 16 hrs by quanti-blue SEAP assay.
Data set [2] concerns the target Toll-like receptor 7 (Homo sapiens) (UniProt Q9NYK1). Nature of the data set: Inhibition of human TLR7 expressed in HEK293 cells assessed as reduction in R848-induced NFkappaB production incubated for 16 hrs by quanti-blue SEAP assay. Conditions: concentration not given here.
In data set [3] the target is Toll-like receptor 4 (Homo sapiens) (UniProt O00206). Briefly: Inhibition of human TLR4 expressed in HEK293 cells assessed as reduction in LPS-induced NFkappaB production at 1.5 to 5 uM incubated for 16 hrs by quanti-blue SEAP assay. Format: cell-based. In short, it runs like this: (§1)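 Selectivity panel in stably transfected HEK 293-Blue cells, each overexpressing one human TLR with an inducible SEAP reporter. Agonists: Pam3CSK4 (TLR1/2), Pam2CSK4 (TLR2/6), poly(I:C) (TLR3), LPS (TLR4), R848 (TLR7/8), ODN 2006 (TLR9). Cells were exposed to compound for 16 h. Activity = (raw − untreated)/(ligand + solvent − untreated), with ligand + solvent set as 100%.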
Chain of Toll-like receptor 4 (Homo sapiens) (O00206 whole entry): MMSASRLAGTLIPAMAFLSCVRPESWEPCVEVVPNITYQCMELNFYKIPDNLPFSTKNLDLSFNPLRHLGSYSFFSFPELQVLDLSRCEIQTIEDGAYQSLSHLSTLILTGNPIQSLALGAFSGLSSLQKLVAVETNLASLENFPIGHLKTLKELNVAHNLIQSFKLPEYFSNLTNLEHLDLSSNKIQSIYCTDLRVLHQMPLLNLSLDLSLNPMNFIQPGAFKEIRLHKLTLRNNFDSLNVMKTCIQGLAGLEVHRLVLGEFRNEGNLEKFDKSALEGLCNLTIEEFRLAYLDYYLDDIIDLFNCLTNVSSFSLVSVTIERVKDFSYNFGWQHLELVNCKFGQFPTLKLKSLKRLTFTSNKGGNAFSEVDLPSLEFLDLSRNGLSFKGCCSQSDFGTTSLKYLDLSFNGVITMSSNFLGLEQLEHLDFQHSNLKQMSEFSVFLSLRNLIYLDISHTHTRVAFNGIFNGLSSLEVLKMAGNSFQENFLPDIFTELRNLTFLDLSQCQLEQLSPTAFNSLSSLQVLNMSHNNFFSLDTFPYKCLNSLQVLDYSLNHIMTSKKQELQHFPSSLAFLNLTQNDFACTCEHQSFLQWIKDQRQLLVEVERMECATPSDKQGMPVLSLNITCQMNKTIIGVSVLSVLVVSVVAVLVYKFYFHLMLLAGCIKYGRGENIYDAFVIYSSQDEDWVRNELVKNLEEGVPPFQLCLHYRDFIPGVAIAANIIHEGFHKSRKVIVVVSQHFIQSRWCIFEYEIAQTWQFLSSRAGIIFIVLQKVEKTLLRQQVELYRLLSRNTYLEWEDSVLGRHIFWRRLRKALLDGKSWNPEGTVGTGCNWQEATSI

The target of data set [4] is T1, Toll-like receptor 8 (Homo sapiens) (UniProt Q9NR97).
T1 sequence (whole entry): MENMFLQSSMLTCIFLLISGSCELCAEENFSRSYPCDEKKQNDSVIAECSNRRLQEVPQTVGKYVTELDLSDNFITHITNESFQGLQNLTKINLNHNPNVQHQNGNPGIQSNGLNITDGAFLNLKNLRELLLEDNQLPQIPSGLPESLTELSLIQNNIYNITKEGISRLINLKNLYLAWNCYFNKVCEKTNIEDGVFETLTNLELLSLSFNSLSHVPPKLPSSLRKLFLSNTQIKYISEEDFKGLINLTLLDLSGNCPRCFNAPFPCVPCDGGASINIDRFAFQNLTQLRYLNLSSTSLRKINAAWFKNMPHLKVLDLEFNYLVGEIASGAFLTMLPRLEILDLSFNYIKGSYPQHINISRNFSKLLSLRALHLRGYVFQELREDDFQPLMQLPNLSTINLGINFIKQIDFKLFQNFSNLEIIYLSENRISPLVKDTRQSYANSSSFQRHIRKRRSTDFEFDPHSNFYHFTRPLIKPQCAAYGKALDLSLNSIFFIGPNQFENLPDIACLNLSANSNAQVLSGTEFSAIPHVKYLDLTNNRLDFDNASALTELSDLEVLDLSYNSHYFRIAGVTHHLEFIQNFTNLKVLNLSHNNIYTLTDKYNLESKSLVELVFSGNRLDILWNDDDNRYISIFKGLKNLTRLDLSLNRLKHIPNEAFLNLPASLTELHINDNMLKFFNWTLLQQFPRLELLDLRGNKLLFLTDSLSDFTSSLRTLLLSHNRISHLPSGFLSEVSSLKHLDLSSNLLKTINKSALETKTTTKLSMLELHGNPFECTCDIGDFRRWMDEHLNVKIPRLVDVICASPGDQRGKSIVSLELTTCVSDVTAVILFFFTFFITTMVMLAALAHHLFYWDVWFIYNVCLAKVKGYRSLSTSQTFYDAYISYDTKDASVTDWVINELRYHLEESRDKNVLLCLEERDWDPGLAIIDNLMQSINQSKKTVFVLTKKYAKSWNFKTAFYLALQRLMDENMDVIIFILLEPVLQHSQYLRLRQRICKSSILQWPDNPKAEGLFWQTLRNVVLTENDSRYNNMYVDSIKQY
Briefly: Inhibition of human TLR8 expressed in HEK293 cells assessed as reduction in R848-induced NFkappaB production at 1.5 to 5 uM incubated for 16 hrs by quanti-blue SEAP assay. Type of data set: cell-based. In short, it runs like this:
as §1

Data set [5] has as its system HEK293. Nature of the data set: Cytotoxicity against human HEK293 cells transfected with human TLR8 assessed as reduction in cell viability up to 5 uM incubated for 16 hrs by WST-1 assay. Type of data set: cell-based. Conditions: hek293, 16 h.
The target in data set [6] is T2, Toll-like receptor 7 (Homo sapiens) (UniProt Q9NYK1).
T2 sequence (whole entry): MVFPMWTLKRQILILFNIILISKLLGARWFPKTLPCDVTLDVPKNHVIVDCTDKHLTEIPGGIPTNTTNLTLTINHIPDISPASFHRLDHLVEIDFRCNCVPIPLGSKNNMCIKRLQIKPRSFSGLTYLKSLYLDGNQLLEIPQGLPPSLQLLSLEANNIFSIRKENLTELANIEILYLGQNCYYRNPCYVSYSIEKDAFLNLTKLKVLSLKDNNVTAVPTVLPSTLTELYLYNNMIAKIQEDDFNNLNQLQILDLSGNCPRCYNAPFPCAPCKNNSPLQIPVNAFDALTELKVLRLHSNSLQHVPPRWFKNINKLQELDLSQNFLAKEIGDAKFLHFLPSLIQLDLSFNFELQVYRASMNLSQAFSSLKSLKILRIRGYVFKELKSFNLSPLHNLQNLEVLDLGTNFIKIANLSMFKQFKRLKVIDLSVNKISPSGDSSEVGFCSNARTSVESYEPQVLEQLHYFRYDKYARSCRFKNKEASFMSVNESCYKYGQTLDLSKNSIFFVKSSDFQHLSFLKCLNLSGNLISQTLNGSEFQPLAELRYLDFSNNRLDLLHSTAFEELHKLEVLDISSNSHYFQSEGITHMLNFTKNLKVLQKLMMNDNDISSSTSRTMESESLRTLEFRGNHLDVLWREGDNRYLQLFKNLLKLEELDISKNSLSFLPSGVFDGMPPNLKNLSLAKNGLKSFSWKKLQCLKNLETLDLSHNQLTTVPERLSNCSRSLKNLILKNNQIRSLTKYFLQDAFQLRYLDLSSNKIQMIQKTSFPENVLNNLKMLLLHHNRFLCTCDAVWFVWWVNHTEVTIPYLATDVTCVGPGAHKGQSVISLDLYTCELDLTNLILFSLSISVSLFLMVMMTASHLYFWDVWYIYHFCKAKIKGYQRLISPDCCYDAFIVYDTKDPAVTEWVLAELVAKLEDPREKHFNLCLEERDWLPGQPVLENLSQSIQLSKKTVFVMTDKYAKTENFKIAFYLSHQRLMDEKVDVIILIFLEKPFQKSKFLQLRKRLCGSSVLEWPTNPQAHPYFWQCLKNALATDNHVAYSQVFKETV
Nature of the data set: Inhibition of human TLR7 expressed in HEK293 cells assessed as reduction in resiquimod-induced NFkappaB production at 1.5 to 5 uM incubated for 16 hrs by quanti-blue SEAP assay. Format: cell-based. In short, it runs like this: as §1

The next data set concerns the target TLR2/TLR6 (Homo sapiens) (UniProt O60603+Q9Y2C9). Briefly: Inhibition of human TLR2/6 expressed in HEK293 cells assessed as reduction in Pam2CSK4-induced NFkappaB production at 1.5 to 5 uM incubated for 16 hrs by quanti-blue SEAP assay. Format: cell-based. In short, it runs like this: as §1
For the next data set, the target named is T3, Toll-like receptor 8 (Homo sapiens, UniProt Q9NR97).
T3 sequence (Q9NR97 whole entry): T1 sequence (whole entry)
Briefly: (§2) Inhibition of human TLR8 expressed in HEK293 cells assessed as reduction in R848-induced NFkappaB production incubated for 16 hrs by quanti-blue SEAP assay. Type of data set: cell-based. In short, it runs like this: (§3)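 HEK 293-Blue cells stably expressing hTLR7 or hTLR8 with an inducible SEAP reporter were incubated 16 h with compound under 1 µg/mL R848 stimulation. SEAP was read at 620 nm. Data were normalized to the R848 control, and IC50 was taken from concentration-response curves. […] Mean ± s.d., n = 3 independent experiments.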

Data set [7] has as its target T1, Toll-like receptor 8 (Homo sapiens). The description is as §2. Format: cell-based. In short, it runs like this: as §3
Data set [8] deals with HEK293. Briefly: Inhibition of human TLR1/2 expressed in HEK293 cells assessed as reduction in Pam3CSK4-induced NFkappaB production at 1.5 to 5 uM incubated for 16 hrs by quanti-blue SEAP assay. Format: cell-based. In short, it runs like this:
as §1

For data set [9], the target named is T2, Toll-like receptor 7 (Homo sapiens). Briefly: Inhibition of human TLR7 expressed in HEK293 cells assessed as reduction in R848-induced NFkappaB production incubated for 16 hrs by quanti-blue SEAP assay. Format: cell-based. In short, it runs like this: as §3
Data set [10] concerns the target Toll-like receptor 3 (Homo sapiens) (UniProt O15455). Briefly: Inhibition of human TLR3 expressed in HEK293 cells assessed as reduction in poly(I:C)-induced NFkappaB production at 1.5 to 5 uM incubated for 16 hrs by quanti-blue SEAP assay. Format: cell-based. In short, it runs like this:
as §1

In data set [11] the target is T1, Toll-like receptor 8 (Homo sapiens). Briefly: Inhibition of human TLR8 expressed in HEK293 cells assessed as reduction in R848-induced NFkappaB production at 1.5 to 5 uM incubated for 16 hrs by quanti-blue SEAP assay.
For data set [12], the target named is T2, Toll-like receptor 7 (Homo sapiens). Briefly: Inhibition of human TLR7 expressed in HEK293 cells assessed as reduction in R848-induced NFkappaB production at 50 uM incubated for 16 hrs by quanti-blue SEAP assay relative to control. Type of data set: cell-based. In short, it runs like this:
as §3

Data set [13] concerns the target T1, Toll-like receptor 8 (Homo sapiens). Nature of the data set: Inhibition of human TLR8 expressed in HEK293 cells assessed as reduction in R848-induced NFkappaB production at 50 uM incubated for 16 hrs by quanti-blue SEAP assay relative to control. Type of data set: cell-based. In short, it runs like this: as §3

Active and inactive are the calls of the source. The calls are words filed in the database; no cut-off is given here.

Chain of Toll-like receptor 3 (Homo sapiens) (O15455 whole entry): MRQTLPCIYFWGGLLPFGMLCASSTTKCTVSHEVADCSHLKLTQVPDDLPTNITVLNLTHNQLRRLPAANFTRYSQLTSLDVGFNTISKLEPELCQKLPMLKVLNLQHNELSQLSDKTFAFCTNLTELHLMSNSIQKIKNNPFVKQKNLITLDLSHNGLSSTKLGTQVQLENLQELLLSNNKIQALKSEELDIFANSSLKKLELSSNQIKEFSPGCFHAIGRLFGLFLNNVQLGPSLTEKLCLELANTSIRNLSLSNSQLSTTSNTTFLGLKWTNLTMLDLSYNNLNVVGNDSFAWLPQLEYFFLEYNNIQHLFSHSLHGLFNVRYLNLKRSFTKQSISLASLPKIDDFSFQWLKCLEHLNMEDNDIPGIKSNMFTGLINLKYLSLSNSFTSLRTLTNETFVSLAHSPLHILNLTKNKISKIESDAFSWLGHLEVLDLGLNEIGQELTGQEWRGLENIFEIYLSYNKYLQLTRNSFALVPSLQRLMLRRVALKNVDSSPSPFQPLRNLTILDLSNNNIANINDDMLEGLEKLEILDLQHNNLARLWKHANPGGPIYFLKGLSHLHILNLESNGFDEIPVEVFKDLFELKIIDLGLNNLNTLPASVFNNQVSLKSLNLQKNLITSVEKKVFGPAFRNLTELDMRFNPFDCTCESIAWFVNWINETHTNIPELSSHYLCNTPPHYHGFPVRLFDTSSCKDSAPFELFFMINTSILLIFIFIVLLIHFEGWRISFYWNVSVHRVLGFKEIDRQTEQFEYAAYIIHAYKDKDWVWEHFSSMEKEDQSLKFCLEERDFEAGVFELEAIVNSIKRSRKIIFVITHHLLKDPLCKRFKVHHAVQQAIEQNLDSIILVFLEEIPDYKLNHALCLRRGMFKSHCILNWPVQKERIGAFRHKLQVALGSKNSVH

As a reminder, the IC50 is the point on the concentration scale where inhibition reaches its midpoint. As usually defined, the inhibition is the change of the read-out against control, counted positive when it falls. `CN(C(=O)c1c(F)cccc1Cl)c1ccc(Oc2cc(C(F)(F)F)cc(C(F)(F)F)c2)cc1`: the IC50 in data set [1] is 2.9 µM. Also, the inhibition in data set [2] amounted to 0%.
With `O=C(Nc1cc(C(F)(F)F)cc(C(F)(F)F)c1)c1c(F)cccc1Cl`, the IC50 in [1] is 1.4 µM. Further, the inhibition in [2] was 0%.
For `O=C(Nc1c(F)cccc1Cl)c1ccc(Oc2cc(C(F)(F)F)cc(C(F)(F)F)c2)cc1`, in that order: 7.1 µM and 0%.
As for `N#Cc1c(Cl)cccc1Oc1ccc(-c2nnco2)cc1`, the inhibition entry (in data set [3]; in data set [6]; at TLR2/TLR6 (Homo sapiens); with HEK293 [8]; in data set [10]) was “inactive” throughout. Further, the inhibition result in data set [4] and in [11] was “Active” in each case. In addition, in the data set with HEK293 [5], the Activity result is on record as “Non-Toxic”. On Toll-like receptor 8, the IC50 worked out at 1.4 µM. Besides, the inhibition entry in data set [7] and in data set [9] was “Dose-dependent effect” in each case.
With `O=C(Nc1ccc(Oc2cc(C(F)(F)F)cc(C(F)(F)F)c2)cc1)c1c(F)cccc1C(F)(F)F`, the inhibition in [12] and in data set [13] was 20 to 30% in each case.
